STEP inh: inhibitors of human striatal-enriched phosphatase STEP; P54829; recombinant STEP, OMFP fluorogenic substrate, fluorescence; inhibition, % at 20 µM; 360,000 compounds, 0.25% hits; AID 588621;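 active = inhibition at 20 µM, scaled per plate between control wells, above about 37%, limit read from the data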;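 note: 0% = DMSO with enzyme and substrate and 100% = substrate only without enzyme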
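material = STEP tyrosine phosphatase | reagent = fluorogenic phosphatase substrate OMFP at 25 µM final | doses = single compound dose of 20 µM, 1% DMSO final | schedule = 20 min reaction, room temperature, in the dark | measured by = fluorescence, 480/540 nm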
LMPTP block: LMPTP (human) inhibition | 360,000 compounds, 0.22% hits | recombinant LMPTP-A, OMFP fluorogenic substrate, fluorescence intensity | inhibition, % at 20 µM;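 active = compounds that cut the enzyme signal by at least half of the control window in the single-dose screen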;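 note: plate controls were DMSO wells with enzyme plus substrate for no effect and substrate without enzyme for full effect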
Target sequence (P24666 whole entry, looked up): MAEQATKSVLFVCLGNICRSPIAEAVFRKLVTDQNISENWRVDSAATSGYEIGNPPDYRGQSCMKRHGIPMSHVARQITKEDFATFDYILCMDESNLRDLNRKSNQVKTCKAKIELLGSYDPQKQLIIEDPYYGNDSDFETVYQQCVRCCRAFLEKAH
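test system = LMPTP-A | amount = 0.625 nM LMPTP-A final | reagent = fluorogenic phosphatase substrate OMFP at 400 µM final | incubation = 50 min at room temperature | benchmarks = no-enzyme low control, uninhibited high control | medium = Bis-Tris pH 6.0, DTT, detergent | signal = fluorescence intensity of OMFP turnover product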
Scp1 inh: inhibitors of human Scp-1 phosphatase; AID 493091; inhibition, % at 20 µM; Recombinant Scp1, phosphopeptide, malachite green phosphate absorbance; 340,000 compounds, 0.88% hits; Q9GZU7;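 active = inhibition above about 50% at 20 µM, limit read from the data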;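 note: plate controls were DMSO wells with enzyme for no effect and wells lacking enzyme for full effect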
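Assay system: SCP-1 catalytic fragment, aa 76-261 | Buffer or medium: Tris acetate buffer pH 5.5 with MgCl2 and Tween-20 | Compound: One concentration, 20 µM, with 1.0% DMSO | Also added: Phospho 17-mer peptide substrate | Signal: Absorbance at 630 nm | Incubation: 45 min enzyme reaction at room temperature | Measure: % inhibition of SCP-1 phosphate liberation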
SUMO1 PPI mod: alters human SUMO1 binding to SIM partners. AID 602429. SUMO1 binding to a labelled peptide, TR-FRET, 1 h. 360,000 compounds, 0.33% hits. inhibition, % at 20 µM; in the data active = inhibition above about 37%
Target sequence (P63165 whole entry, looked up): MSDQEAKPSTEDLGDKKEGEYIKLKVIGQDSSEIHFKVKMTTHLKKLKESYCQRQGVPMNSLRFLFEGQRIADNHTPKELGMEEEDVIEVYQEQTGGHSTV
SUMO HTRF inh: inhibitors of human SUMOylation (UBC9) | P63279 | HTRF SUMOylation assay, SAE1/SAE2 + UBC9, in vitro | inhibition, % at 35 µM | 290,000 compounds, 0.36% hits | AID 2006; in the data active = inhibition above about 50%, passing the limit was not always enough
Target sequence (P63279 whole entry, looked up): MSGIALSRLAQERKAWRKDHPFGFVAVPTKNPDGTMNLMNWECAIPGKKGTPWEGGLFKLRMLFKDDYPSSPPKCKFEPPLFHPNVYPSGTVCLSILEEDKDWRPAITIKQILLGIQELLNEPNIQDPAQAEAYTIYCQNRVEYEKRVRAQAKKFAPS
DNMT1 inh: inhibitors of human DNMT1 | P26358 | DNMT1 molecular beacon, Hinp1I cleavage, fluorescence | inhibition (reported as % activation of signal), % at 10 µM | 360,000 compounds, 0.83% hits | AID 588458; in the data active = inhibition above about 50%
STEP inh conf: confirmation of human STEP phosphatase inhibitors; recombinant STEP, OMFP fluorogenic substrate, fluorescence; AID 623866; 520 compounds, 32% hits; inhibition, % at 20 µM; shares compounds with STEP inh; call rule not given here;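 note: 0% = enzyme with substrate plus DMSO and 100% = substrate without enzyme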
* = called active by the depositor; . = not tested or not shown. Most compounds without a hit are left out; they make up all but 1.9% or so of the library.

SMILES	STEP inh	LMPTP block	Scp1 inh	SUMO1 PPI mod	SUMO HTRF inh	DNMT1 inh	STEP inh conf
CC(OC(=O)c1cccs1)C(=O)NC1CCCCC1C (stereo not drawn)	2	0	-6	1	.	5	.
N#C/C(=C\c1ccncc1)c1nc2ccccc2[nH]1	1	0	-8	-13	8	-3	.
Cc1ccc(N=Cc2nc(-c3ccc(C)cc3)oc2O)cc1	-2	-1	2	-3	11	5	.
Cc1cc(Cl)ccc1NC(=S)N(CCCN1CCOCC1)Cc1cccs1	57*	-2	-2	0	-6	9	12
c1ccc(OCc2nnc3n2N=C(c2ccccc2)CS3)cc1	70*	1	-5	-5	11	-2	0
CC(OC(=O)c1cccc(S(=O)(=O)Nc2cccc(C(F)(F)F)c2)c1)C(=O)Nc1ccc2c(c1)OCCO2 (stereo not drawn)	61*	3	-10	7	-16	-17	19
CC1(C)CC(NC(=S)Nc2ccc(S(N)(=O)=O)cc2)CC(C)(C)N1	63*	2	7	-1	10	8	16
CCN1CCN(c2nc(C)nc3c2sc(=S)n3C)CC1	93*	3	-4	1	13	-1	-10
CSc1ccc(C(=S)N2CCN(Cc3ccccc3)CC2)cc1	52*	-1	-5	-3	-1	-3	25
Cc1ccc(Nc2nnc(-c3ccc4c(c3)OCO4)o2)c(C)c1	48*	2	-17	-1	13	-2	4
COc1cccc2sc(Nc3nc(-c4ccncc4)cs3)nc12	0	0	2	2	12	-5	.
CCCc1cc(C(=O)N2CCCC(C(=O)c3cccc4ccccc34)C2)n(C)n1 (stereo not drawn)	49*	1	-3	-5	3	-1	1
CCOc1ccc(CCNC(=O)CS(=O)(=O)Cc2nc(-c3ccc(OC)cc3)oc2C)cc1	44*	25	22	4	21	18	19*
O=C(C1CCN(CCc2ccccc2)CC1)N1CCOCC1	-3	0	0	7	.	0	.
COC(=O)CCC(=O)Nc1c(C)n(C)n(-c2ccccc2)c1=O	0	0	-1	-2	4	4	.
N#Cc1c(N(CCO)CCO)nc(N)c2c(N)nc3c(c12)CC(=O)N3Cc1cccs1	4	14	-2	19	99	-24	.
COc1cc(C)c(NC(=S)Nc2cccc(Cl)c2C)cc1OC	48*	-1	-2	-2	-3	3	3
Cc1nc2nc(-c3ccco3)[nH]n2c(=O)c1C	-5	1	-2	2	18	1	.
NC(=O)CC(NC(=O)Cc1cccc2ccccc12)c1ccc(NC2CC3CCC2C3)c([N+](=O)[O-])c1 (stereo not drawn)	1	2	0	-11	15	36	.
C[C@@H](NC(=O)/C(C#N)=C/c1ccc(O)c(O)c1)c1ccccc1	0	-1	-9	-20	.	7	.
N#Cc1cc2cc3c(cc2nc1Cl)OCCO3	49*	22	.	11	.	-6	20
O=C(CSc1nc2ncccc2[nH]1)NCc1ccco1	2	-1	11	1	-3	3	.
COC(=O)c1ccc(COC(=O)CCc2nc(-c3ccccc3)c(-c3ccccc3)o2)cc1	38*	4	-13	0	-11	-10	-5
CCOC(=O)C1=C(C)NC(SC)=NC1c1ccc(OC)cc1 (stereo not drawn)	-1	-2	5	-1	-3	4	.

High-throughput results (PubChem)
